Data taken from ChEMBL document CHEMBL1649147, “Antistaphylococcal activity of dihydrophthalazine antifolates, a family of novel antibacterial drugs” (2009).
In brackets after ≈: the same amount, converted by molar mass.

What was measured:
[1] = test system: Staphylococcus aureus; experiment: Antibacterial activity against methicillin-resistant Staphylococcus aureus ATCC 43300 by broth macrodilution method; assay type: functional; conditions: ATCC43300
[2] = test system: Staphylococcus epidermidis; experiment: Antibacterial activity against coagulase-negative Staphylococcus epidermidis 225 after 10 passages in MBH without antibiotic by agar dilution method; assay type: functional
How it was run: (§1)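 After drug-selective serial passage, selected clones were passaged 10 times in antibiotic-free MHB. MICs were then redetermined, and the change is expressed as log2 dilution steps.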

[3] = test system: Staphylococcus aureus; experiment: Antibacterial activity against methicillin-susceptible Staphylococcus aureus 505 by broth macrodilution method; assay type: functional
[4] = test system: Staphylococcus aureus; experiment: Antibacterial activity against vancomycin-resistant Staphylococcus aureus VRS1 after 10 passages in MHB without antibiotic by agar dilution method; assay type: functional
How it was run: (§2)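 Clones from the end of drug passage were transferred 10 times in MHB without antibiotic, then retested by agar dilution. MIC change is expressed as log2 dilution steps.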

[5] = test system: Staphylococcus epidermidis; experiment: Antibacterial activity against coagulase-negative Staphylococcus epidermidis 197 assessed as change in MIC by agar dilution method after serial passages in presence of antibiotic relative to control; assay type: functional
How it was run: (§3)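 Serial passage under drug. Inoculum was ~1 × 10^6 CFU/ml from overnight MHA growth, in 1 ml MHB at 35°C for 24 h. Drug ranged from 4 log2 steps above to 3 log2 steps below the MIC. […] MIC change is given as log2 steps.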

[6] = test system: Staphylococcus epidermidis; experiment: Antibacterial activity against coagulase-negative Staphylococcus epidermidis 345 assessed as change in MIC by agar dilution method after serial passages in the absence of antibiotic relative to control; assay type: functional; how it was run: as §1
[7] = test system: Staphylococcus epidermidis; experiment: Antibacterial activity against coagulase-negative Staphylococcus epidermidis 225 assessed as change in MIC by agar dilution method after serial passages in the absence of antibiotic relative to control; assay type: functional; how it was run: as §1
[8] = test system: Staphylococcus aureus; experiment: Antibacterial activity against methicillin-susceptible Staphylococcus aureus ATCC 29213 by broth macrodilution method; assay type: functional; conditions: ATCC29213
[9] = test system: Staphylococcus aureus; experiment: Antibacterial activity against vancomycin-resistant Staphylococcus aureus VRS1 assessed as change in MIC by agar dilution method after serial passages in presence of antibiotic relative to control; assay type: functional
How it was run: (§4)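 Daily serial passage for up to 50 days at 35°C for 24 h in 1 ml MHB. […] Each transfer used 10 µl from the tube nearest the MIC (1–2 dilutions below) with the same turbidity as the drug-free control. […] MICs were measured by agar dilution, with changes given as log2 steps.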

[10] = test system: Staphylococcus epidermidis; experiment: Antibacterial activity against coagulase-negative Staphylococcus epidermidis 345 by agar dilution method; assay type: functional
How it was run: (§5)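 MICs by agar dilution on Mueller-Hinton agar following CLSI guidelines. S. aureus ATCC 29213 and E. faecalis ATCC 29212 were run as quality controls with each set, and test-strain MICs were kept only if control MICs fell within acceptable ranges.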

[11] = test system: Staphylococcus epidermidis; experiment: Antibacterial activity against methicillin-resistant coagulase-negative Staphylococcus epidermidis 345 by broth macrodilution method; assay type: functional
[12] = test system: coagulase-negative staphylococci; experiment: Antibacterial activity against methicillin-resistant coagulase-negative staphylococci by agar dilution method
[13] = test system: coagulase-negative staphylococci; experiment: Antibacterial activity against methicillin-susceptible coagulase-negative staphylococci by agar dilution method
[14] = test system: Staphylococcus epidermidis; experiment: Antibacterial activity against coagulase-negative Staphylococcus epidermidis 051 after 10 passages in MBH without antibiotic by agar dilution method; assay type: functional; how it was run: as §1
[15] = test system: Staphylococcus epidermidis; experiment: Antibacterial activity against coagulase-negative Staphylococcus epidermidis 057 after 10 passages in MBH without antibiotic by agar dilution method; assay type: functional; how it was run: as §1
[16] = test system: Staphylococcus aureus; experiment: Antibacterial activity against methicillin-resistant Staphylococcus aureus 507 by broth macrodilution method; assay type: functional
[17] = test system: Staphylococcus aureus; experiment: Antibacterial activity against Staphylococcus aureus 145 assessed as change in MIC by agar dilution method after serial passages in the absence of antibiotic relative to control; assay type: functional; how it was run: as §1
[18] = test system: coagulase-negative staphylococci; experiment: Antibacterial activity against Tmp-susceptible coagulase-negative staphylococci by agar dilution method
[19] = test system: Staphylococcus epidermidis; experiment: Antibacterial activity against coagulase-negative Staphylococcus epidermidis 057 by agar dilution method; assay type: functional
How it was run: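 Agar dilution MIC determined on Mueller-Hinton agar following CLSI guidelines. S. aureus ATCC 29213 and Enterococcus faecalis ATCC 29212 were run as quality controls with each set, and test MICs were accepted only when the control MICs fell within acceptable ranges. Test organism was a coagulase-negative S. epidermidis strain.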

[20] = test system: Staphylococcus aureus; experiment: Antibacterial activity against Tmp-susceptible coagulase-negative Staphylococcus aureus by agar dilution method; assay type: functional; how it was run: as §5
[21] = test system: Staphylococcus aureus; experiment: Antibacterial activity against methicillin-susceptible Staphylococcus aureus by agar dilution method; assay type: functional
How it was run: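 Agar dilution on Mueller-Hinton agar per CLSI guidelines. S. aureus ATCC 29213 and E. faecalis ATCC 29212 were run with each set, and test MICs were accepted only when the control strains fell within acceptable ranges.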

[22] = test system: Staphylococcus epidermidis; experiment: Antibacterial activity against coagulase-negative Staphylococcus epidermidis 225 by agar dilution method; assay type: functional; how it was run: as §5
[23] = test system: Staphylococcus aureus; experiment: Antibacterial activity against methicillin-susceptible Staphylococcus aureus ATCC 29213 after 50 passages by agar dilution method; assay type: functional; conditions: ATCC29213; how it was run: as §4
[24] = test system: Staphylococcus epidermidis; experiment: Antibacterial activity against methicillin-resistant coagulase-negative Staphylococcus epidermidis 197 by broth macrodilution method; assay type: functional
[25] = test system: coagulase-negative staphylococci; experiment: Antibacterial activity against Tmp-resistant coagulase-negative staphylococci by agar dilution method
[26] = test system: Staphylococcus epidermidis; experiment: Antibacterial activity against coagulase-negative Staphylococcus epidermidis 051 by agar dilution method; assay type: functional; how it was run: as §5
[27] = test system: Staphylococcus aureus; experiment: Antibacterial activity against vancomycin-resistant Staphylococcus aureus VRS1 assessed as change in MIC by agar dilution method after serial passages in the absence of antibiotic relative to control; assay type: functional; how it was run: as §2
[28] = test system: Staphylococcus aureus; experiment: Antibacterial activity against methicillin-susceptible, vancomycin-intermediate Staphylococcus aureus 505 by broth macrodilution method; assay type: functional
[29] = test system: Staphylococcus epidermidis; experiment: Antibacterial activity against methicillin-resistant coagulase-negative Staphylococcus epidermidis 197 after 50 passages by agar dilution method; assay type: functional
How it was run: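 Daily serial passage for up to 50 days at 35°C for 24 h in 1 ml MHB. Each transfer used 10 µl from the tube nearest the MIC (1–2 dilutions below) with the same turbidity as the drug-free control. MICs were measured by agar dilution, with changes given as log2 steps.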

[30] = test system: Staphylococcus aureus; experiment: Antibacterial activity against vancomycin-resistant Staphylococcus aureus VRS1 by broth macrodilution method; assay type: functional
How it was run: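 Michigan VRSA strain, one of 12 staphylococci later used in time-kill studies. MIC was determined by broth macrodilution and reported in μg/ml.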

[31] = test system: Staphylococcus epidermidis; experiment: Antibacterial activity against methicillin-resistant coagulase-negative Staphylococcus epidermidis 074 by broth macrodilution method; assay type: functional
[32] = test system: Staphylococcus epidermidis; experiment: Antibacterial activity against coagulase-negative Staphylococcus epidermidis 057 assessed as change in MIC by agar dilution method after serial passages in the absence of antibiotic relative to control; assay type: functional; how it was run: as §1
[33] = test system: Staphylococcus epidermidis; experiment: Antibacterial activity against coagulase-negative Staphylococcus epidermidis 345 after 10 passages in MBH without antibiotic by agar dilution method; assay type: functional; how it was run: as §1
[34] = test system: Staphylococcus aureus; experiment: Antibacterial activity against Staphylococcus aureus 145 after 10 passages in MHB without antibiotic by agar dilution method; assay type: functional; how it was run: as §1
[35] = test system: Staphylococcus aureus; experiment: Antibacterial activity against Staphylococcus aureus ATCC 43300 assessed as change in MIC by agar dilution method after serial passages in presence of antibiotic relative to control; assay type: functional; how it was run: as §3

Row | Structure (SMILES) | MIC [1] [mg/L] | MIC [2] [mg/L] | MIC [3] [mg/L] | MIC [4] [mg/L] | fold change (FC) [5] | fold change (FC) [6] | fold change (FC) [7] | MIC [8] [mg/L] | fold change (FC) [9] | MIC [10] [mg/L] | MIC [11] [mg/L] | MIC50 [12] [mg/L] | MIC90 [12] [mg/L] | MIC90 [13] [mg/L] | MIC [14] [mg/L] | MIC [15] [mg/L] | MIC [16] [mg/L] | fold change (FC) [17] | MIC50 [18] [mg/L] | MIC90 [18] [mg/L] | other results
1 | COc1cc(Cc2cnc(N)nc2N)cc(/C=C/C(=O)N2N=Cc3ccccc3C2c2cnc(N(C)C)nc2)c1OC (stereo not drawn) | 0.03 (≈ 0.053 µM) | 2 (≈ 3.54 µM) | 0.125 (≈ 0.221 µM) | > 128 | 1 | -7 | -7 | 0.06 (≈ 0.106 µM) | 10 | 0.06 (≈ 0.106 µM) | 0.06 (≈ 0.106 µM) | 0.06 (≈ 0.106 µM) | 0.5 (≈ 0.884 µM) | 0.03 (≈ 0.053 µM) | 4 (≈ 7.07 µM) | 128 (≈ 226 µM) | 0.125 (≈ 0.221 µM) | 0 | 0.016 (≈ 0.0283 µM) | 0.03 (≈ 0.053 µM) | MIC [19]: 8 mg/L (≈ 14.1 µM); MIC [20]: ≤ 0.008 mg/L; MIC50 [21]: 0.03 mg/L (≈ 0.053 µM); MIC90 [21]: 0.25 mg/L (≈ 0.442 µM); MIC [22]: 0.25 mg/L (≈ 0.442 µM); MIC [23]: 0.5 mg/L (≈ 0.884 µM); MIC [24]: 0.03 mg/L (≈ 0.053 µM); MIC50 [25]: 0.125 mg/L (≈ 0.221 µM); MIC90 [25]: 0.5 mg/L (≈ 0.884 µM); MIC [26]: 0.125 mg/L (≈ 0.221 µM); fold change (FC) [27]: 0; MIC [28]: 0.03 mg/L (≈ 0.053 µM); MIC [29]: 0.125 mg/L (≈ 0.221 µM); MIC [30]: 0.5 mg/L (≈ 0.884 µM); MIC [31]: 0.06 mg/L (≈ 0.106 µM); fold change (FC) [32]: -1; MIC [33]: 2 mg/L (≈ 3.54 µM); MIC [34]: > 128 mg/L; fold change (FC) [35]: 5
2 | COc1cc(Cc2cnc(N)nc2N)cc(/C=C/C(=O)N2N=Cc3ccccc3C2c2cnc(N3CCOCC3)nc2)c1OC (stereo not drawn) | 0.03 (≈ 0.0494 µM) | 2 (≈ 3.29 µM) | 0.03 (≈ 0.0494 µM) | > 128 | 4 | -1 | -7 | 0.06 (≈ 0.0987 µM) | 8 | 0.06 (≈ 0.0987 µM) | 0.125 (≈ 0.206 µM) | 0.06 (≈ 0.0987 µM) | 0.5 (≈ 0.823 µM) | 0.06 (≈ 0.0987 µM) | 1 (≈ 1.65 µM) | 128 (≈ 211 µM) | 0.25 (≈ 0.411 µM) | 0 | 0.03 (≈ 0.0494 µM) | 0.06 (≈ 0.0987 µM) | MIC [19]: 8 mg/L (≈ 13.2 µM); MIC [20]: ≤ 0.008 mg/L; MIC50 [21]: 0.03 mg/L (≈ 0.0494 µM); MIC90 [21]: 0.25 mg/L (≈ 0.411 µM); MIC [22]: 0.25 mg/L (≈ 0.411 µM); MIC [23]: 1 mg/L (≈ 1.65 µM); MIC [24]: 0.06 mg/L (≈ 0.0987 µM); MIC50 [25]: 0.125 mg/L (≈ 0.206 µM); MIC90 [25]: 1 mg/L (≈ 1.65 µM); MIC [26]: 0.5 mg/L (≈ 0.823 µM); fold change (FC) [27]: 0; MIC [28]: 0.03 mg/L (≈ 0.0494 µM); MIC [29]: 1 mg/L (≈ 1.65 µM); MIC [30]: 1 mg/L (≈ 1.65 µM); MIC [31]: 0.25 mg/L (≈ 0.411 µM); fold change (FC) [32]: -1; MIC [33]: 2 mg/L (≈ 3.29 µM); MIC [34]: 128 mg/L (≈ 211 µM); fold change (FC) [35]: 5
